The nature of series [1]: Toxicity against Drosophila W1118 assessed as proportion of eclosed-flies at 1 uM measured after 72 hrs.
A short description of series [2]: Toxicity against Drosophila W1118 assessed as proportion of eclosed-flies at 50 uM measured after 72 hrs.
The subject of series [3] is Drosophila. Nature of the series: Downregulation of SOD1 transcript expression in Spastin Drosophila (Tubulin/Gal4 RNAi DSpast) neurodegenerative model at 10 uM flies raised in compound-enriched food by real-time PCR analysis. Type of series: functional. The gist of the method: (§1)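 Total RNA from 5 third-instar Spastin-RNAi larvae raised on standard or compound-enriched food; Tubulin-Gal4/+ as control line. One-step SYBR RT-qPCR normalised to Rp49 by the 2^−ΔΔCt method. n = 3 experiments; one-way ANOVA, Tukey's test.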
A general note: In qPCR the cycle at which signal appears reflects the starting amount.

A short description of series [4]: Toxicity against Drosophila W1118 assessed as minimum toxic concentration by measuring eclosion rate measured for 72 hrs.
Series [5] concerns Microglia. The series can be described thus: Antiinflammatory activity against Sprague-Dawley rat microglial cells assessed as downregulation of NLRP3 mRNA expression at 2.5 uM pretreated with compound for 1 hr followed by LPS stimulation for 6 hrs by real-time PCR analysis. The settings on record: time 7.0 hrs. The series is classed as functional, cell-based. The procedure, abridged: (§2)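 Primary cortical microglia (postnatal day 1 rat pups, shaken off mixed glial cultures, ~97% Iba1-positive). Compound (DMSO ≤0.1%) for 1 h, then 100 ng/mL ultra-pure E. coli LPS for 6 h. QIAzol RNA extraction, SuperScript IV reverse transcription, real-time PCR. Mean ± SEM, n = 3 in triplicate; one-way ANOVA, Holm-Sidak test.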

Series [6] relates to Microglia. Nature of the series: Antiinflammatory activity against Sprague-Dawley rat microglial cells assessed as inhibition of LPS-induced TNF-alpha production at 1 to 2.5 uM pretreated with compound for 1 hr followed by LPS stimulation for 24 hrs by ELISA. The settings on record: dose 1-2.5 µM, time 25.0 hrs. The series is classed as functional, cell-based. The procedure, abridged: (§3)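 Primary cortical rat microglia in DMSO (≤0.1%) or vehicle for 1 h, then 100 ng/mL LPS for 24 h. TNF-α and IL-1β in culture medium by ELISA against standard curves (pg/mL), expressed as % of LPS-stimulated cultures. Mean ± SEM of 3 independent experiments; one-way ANOVA, Holm-Sidak test.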
In general terms: In an ELISA, binding on a coated surface is turned into a signal by an enzyme label.

Series [7] concerns SH-SY5Y. Nature of the series: Antioxidant activity in human SH-SY5Y cells assessed as increase in intracellular GSH level at 2.5 uM incubated for 24 hrs by […] fluorescence analysis. Type of series: functional. The procedure, abridged:
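SH-SY5Y (2×10^4 cells/well) grown 24 h, then exposed to 2.5 μM for 24 h at 37 °C. Fluorescent probe added 30 min at 37 °C; read at ex 355/em 460 nm. GSH (μM) from a GSH standard curve. Mean ± SEM of three experiments; one-way ANOVA with Dunnett's test.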

In series [8] the test system is Drosophila. The series can be described thus: Downregulation of Nrf2 transcript expression in Spastin Drosophila (Tubulin/Gal4 RNAi DSpast) neurodegenerative model at 10 uM flies raised in compound-enriched food by real-time PCR analysis. Type of series: functional. The gist of the method: as §1
Series [9] can be described thus: Toxicity against Drosophila W1118 assessed as proportion of eclosed-flies at 30 uM measured after 72 hrs.
In series [10] the test system is Microglia. Nature of the series: Antiinflammatory activity against Sprague-Dawley rat microglial cells assessed as downregulation of IL-1 beta mRNA expression at 2.5 uM pretreated with compound for 1 hr followed by LPS stimulation for 6 hrs by real-time PCR analysis. Type of series: functional, cell-based. The following applies: time 7.0 hrs. The procedure, abridged: as §2

The target of series [11] is Amyloid-beta precursor protein (Homo sapiens) (UniProt P05067). The series can be described thus: Anti-oligomeric activity against Abeta42 (unknown origin) assessed as depletion of the formation of toxic HMW Abeta42 oligomers at 5 uM measured at day 7 from sample solubilization by capillary electrophoresis assay. The following applies: time 7.0 day. The gist of the method:
(§4)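 Aβ42 stock diluted to 221 μM in 20 mM sodium phosphate pH 7.4 containing compound (ethanol stocks 1.53 mM). Capillary electrophoresis: BGE 80 mM sodium phosphate pH 7.4, 30 mbar × 3 s hydrodynamic injection, +12 kV, 25 °C, 200 nm detection. Oligomers assigned by effective mobility; HMW oligomer peak quantified semiquantitatively as normalised area %.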

In series [12] the test system is Microglia. The series can be described thus: Antiinflammatory activity against Sprague-Dawley rat microglial cells assessed as downregulation of TNF-alpha mRNA expression at 2.5 uM pretreated with compound for 1 hr followed by LPS stimulation for 6 hrs by real-time PCR analysis. Type of series: functional, cell-based. The settings on record: time 7.0 hrs. The gist of the method: as §2

Series [13] deals with Microglia. The series can be described thus: Antiinflammatory activity against Sprague-Dawley rat microglial cells assessed as inhibition of LPS-induced IL-1 beta production at 1 uM pretreated with compound for 1 hr followed by LPS stimulation for 24 hrs by ELISA. Type of series: functional, cell-based. The following applies: time 25.0 hrs. The procedure, abridged:
as §3

Series [14] concerns Microglia. The series can be described thus: Antiinflammatory activity against Sprague-Dawley rat microglial cells assessed as inhibition of LPS-induced IL-1 beta production at 1 to 2.5 uM pretreated with compound for 1 hr followed by LPS stimulation for 24 hrs by ELISA. The series is classed as functional, cell-based. The settings on record: dose 1-2.5 µM, time 25.0 hrs. The gist of the method:
as §3

The nature of series [15]: Toxicity against Drosophila W1118 assessed as proportion of eclosed-flies at 10 uM measured after 72 hrs.
Series [16] in a line: Effect on TNF-alpha release in Sprague-Dawley rat microglial cells at 2.5 uM by ELISA. Type of series: toxicity, cell-based. The settings on record: microglia. The procedure, abridged: as §3
The target of series [17] is Amyloid-beta precursor protein (Homo sapiens) (UniProt P05067). The series can be described thus: Anti-oligomeric activity against Abeta42 (unknown origin) assessed as depletion of the formation of toxic HMW Abeta42 oligomers at 1 uM measured at day 7 to 10 from sample solubilization by capillary electrophoresis assay. The settings on record: time 7-10 day. The gist of the method:
as §4

Series [18] has the same target. Nature of the series: Anti-oligomeric activity against Abeta42 (unknown origin) assessed as depletion of the formation of toxic HMW Abeta42 oligomers at 2.5 uM measured after 2 to 10 days from sample solubilization by capillary electrophoresis assay. The settings on record: time 2-10 day. The procedure, abridged:
as §4

Series [19] concerns SH-SY5Y. Nature of the series: Antioxidant activity in human SH-SY5Y cells assessed as reduction in intracellular ROS formation at 2.5 uM incubated for 24 hrs followed by incubation with t-BuOOH for 30 mins by H2DCF-DA staining based fluorescence analysis. Type of series: functional. The settings on record: time 24.5 hrs. The procedure, abridged:
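SH-SY5Y (2×10^4 cells/well) exposed to 2.5 μM for 24 h, loaded with H2DCF-DA 30 min at room temperature, probe removed, then challenged with 50 μM t-BuOOH 30 min at room temperature. Fluorescence ex 485/em 535 nm, expressed as % ROS increase. Three independent experiments; one-way ANOVA with Dunnett's test.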

Series [20] concerns Microglia. The series can be described thus: Antiinflammatory activity against Sprague-Dawley rat microglial cells assessed as inhibition of LPS-induced TNF-alpha production at 2.5 uM pretreated with compound for 1 hr followed by LPS stimulation for 24 hrs by ELISA. The settings on record: time 25.0 hrs. The series is classed as functional, cell-based. The gist of the method:
as §3

The subject of series [21] is SH-SY5Y. Nature of the series: Cytotoxicity against human SH-SY5Y cells assessed as decrease in cell viability at >2.5 uM incubated for 24 hrs by MTT assay. The series is classed as toxicity, cell-based. The gist of the method: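 SH-SY5Y, 2×10^4 cells/well, grown 24 h then exposed 24 h (1.25–40 μM) at 37 °C, 5% CO2. MTT 0.5 mg/mL in HBSS for 2 h, washed, formazan dissolved in isopropanol, read at 570 nm (reference 690 nm).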
In general terms: Tetrazolium assays rely on reduction of a dye to a coloured formazan, in cell work by metabolically active cells.

These results are taken from ChEMBL document CHEMBL5321214, “Targeting the multifaceted neurotoxicity of Alzheimer's disease by tailored functionalisation of the curcumin scaffold” (Eur J Med Chem, 2023).

Active and inactive are the calls of the source. The rule behind the calls is not given here.

Chain of Amyloid-beta precursor protein (Homo sapiens) (P05067 whole entry): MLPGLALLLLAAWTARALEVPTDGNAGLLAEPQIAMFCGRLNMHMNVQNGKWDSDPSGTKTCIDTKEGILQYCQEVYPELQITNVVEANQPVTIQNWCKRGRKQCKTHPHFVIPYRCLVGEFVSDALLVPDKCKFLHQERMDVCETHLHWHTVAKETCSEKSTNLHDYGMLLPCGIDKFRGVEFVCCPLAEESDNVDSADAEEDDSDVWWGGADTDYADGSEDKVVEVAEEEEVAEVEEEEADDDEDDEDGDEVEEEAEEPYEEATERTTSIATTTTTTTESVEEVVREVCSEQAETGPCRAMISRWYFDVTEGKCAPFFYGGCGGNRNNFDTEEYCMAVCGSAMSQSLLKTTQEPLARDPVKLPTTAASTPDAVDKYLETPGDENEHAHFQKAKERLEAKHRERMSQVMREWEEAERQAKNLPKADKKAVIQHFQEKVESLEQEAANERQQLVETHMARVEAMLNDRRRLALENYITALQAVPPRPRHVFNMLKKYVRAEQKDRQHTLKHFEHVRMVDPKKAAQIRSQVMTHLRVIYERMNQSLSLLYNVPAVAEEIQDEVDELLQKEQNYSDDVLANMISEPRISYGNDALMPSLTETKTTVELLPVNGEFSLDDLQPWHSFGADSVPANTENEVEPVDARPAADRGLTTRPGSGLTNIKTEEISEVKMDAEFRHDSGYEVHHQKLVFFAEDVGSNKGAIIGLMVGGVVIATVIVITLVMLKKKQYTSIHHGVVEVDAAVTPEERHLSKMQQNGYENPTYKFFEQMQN

In general, inhibition refers to the percentage by which the read-out fell short of the control. Turning to `CCCCn1cc(C/C(C(=O)/C=C/c2ccc(OC)cc2)=C(O)\C=C\c2ccc(OC)cc2)nn1`, the Activity in series [1] is listed as 95.238%; in [2], 71.309%; in the series on SH-SY5Y [7], 40%; in series [9] it was 85.461%; in series [15], 93.831%; in [16] it was “Non-Toxic”. In addition, the Activity entry with SH-SY5Y [21] is “Toxic”. Further, the inhibition entry in the series on Drosophila [3] and in the series on Drosophila [8] was “Active” in each case. The MTC in [4] stood at 10 µM. In addition, the result (with Microglia [5]; with Microglia [6]; with Microglia [10]; in series [11]; in the series with Microglia [12]; in the series on Microglia [13]) was Active. The outcome (in the series with Microglia [14]; in [17]; in series [18]; in the series with Microglia [20]) was Active. In addition, the inhibition at 2.5 µM in the series on SH-SY5Y [19] came to 18%.
